Shown are actives, neighbours in structure and some others; about 3.7% of the full set was active somewhere.
EBV gp42 inh = Epstein-Barr virus gp42 inhibitors, primary screen, biochemical, uHTS, fluorescence polarization | Fluorescence polarization binding assay, mP read-out | hit rate 0.42% among 220,000 | AID 1085, 2008 | inhibition, % (tested at 21.74 µM) | Glycoprotein 42 (Epstein-Barr virus (strain AG876)), Q1HVG2; in the data active means inhibition above about 50%
Target sequence (Q1HVG2 whole entry, looked up): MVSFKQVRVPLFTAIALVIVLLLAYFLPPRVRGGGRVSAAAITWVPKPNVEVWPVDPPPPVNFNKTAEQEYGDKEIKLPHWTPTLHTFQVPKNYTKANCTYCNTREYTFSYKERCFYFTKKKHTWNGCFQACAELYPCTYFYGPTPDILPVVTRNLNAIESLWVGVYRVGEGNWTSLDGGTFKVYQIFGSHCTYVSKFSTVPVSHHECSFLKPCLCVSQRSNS
eIF4E 4G PPI = eIF4E–eIF4G protein interaction inhibitors, primary screen, biochemical, uHTS, TR-FRET, eIF4GI fragment | Eukaryotic translation initiation factor 4E (Mus musculus) + Eukaryotic translation … | TR-FRET eIF4E-eIF4GI(517-606) binding, 2 h | inhibition, % at 21.7 µM | hit rate 0.37% among 220,000 | AID 782, 2007;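 further: 0% = full FRET control wells and 100% = background wells lacking eIF4GI fragment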
RBBP9 inhibitor = human RBBP9 inhibitors, primary screen, biochemical, fluorescence polarization, FP-Rh probe, HTS. Serine hydrolase RBBP9 (Homo sapiens), O75884. recombinant RBBP9. inhibition, % at 7.94 µM. hit rate 0.2% among 220,000;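 active means inhibition above the campaign mean of all tested compounds plus 3 SD, cut at about 14% in these data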;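 further: plate controls were DMSO wells with RBBP9 for no effect and wells lacking RBBP9 protein for full effect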
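Test system: recombinant human RBBP9. Quantity: 2.5 µM RBBP9 dispensing solution, before mixing. Detection: FP readout at 525/598 nm. Reagent: Serine-hydrolase probe FP-Rh, 375 nM pre-mixing. Measure: % inhibition. Control set: DMSO-treated enzyme wells and wells lacking RBBP9. Buffer or medium: Tris-NaCl-Pluronic buffer, pH 8.0. Times: preincubation 30 min plus labeling 45 min at 25 °C.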
NCF1 inh = p47phox/p22phox peptide binding inhibitors, primary screen, biochemical, uHTS, NADPH oxidase regulatory subunit. Neutrophil cytosol factor 1 (Homo sapiens), P14598. fluorescence polarization, 2 h. inhibition, % at 24.7 µM. hit rate 0.53% among 220,000. AID 1274, 2008;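 further: 0% = p47phox with labelled peptide and 100% = labelled peptide alone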
Target sequence (P14598 whole entry, looked up): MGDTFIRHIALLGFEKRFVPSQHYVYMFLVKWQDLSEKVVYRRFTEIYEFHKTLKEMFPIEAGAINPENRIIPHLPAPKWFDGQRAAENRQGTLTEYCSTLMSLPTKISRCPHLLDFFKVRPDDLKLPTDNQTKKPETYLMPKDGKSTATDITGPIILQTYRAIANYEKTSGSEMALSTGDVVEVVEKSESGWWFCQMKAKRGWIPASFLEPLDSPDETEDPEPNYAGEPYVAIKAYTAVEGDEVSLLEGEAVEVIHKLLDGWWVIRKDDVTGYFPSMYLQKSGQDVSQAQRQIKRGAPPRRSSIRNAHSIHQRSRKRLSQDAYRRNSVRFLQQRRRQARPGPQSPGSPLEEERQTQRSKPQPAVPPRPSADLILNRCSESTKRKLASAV
WT yeast gro inh = growth inhibition of WT strain, primary screen, mitochondrial fusion inhibitor project, WT and mutant strains, chemical genetic. hit rate 2.1% among 190,000. inhibition, % at 10 µM. mitochondrial fusion phenotypic screen; in the data active means inhibition above about 58%; tested in S. cerevisiae
14-3-3 Bad inh = inhibitors of 14-3-3 zeta/Bad binding, primary screen, biochemical, TR-FRET, bovine 14-3-3 zeta | 14-3-3 protein zeta/delta (Bos taurus), P63103 | TR-FRET 14-3-3zeta/Dy647-pBad peptide displacement, 1 h | inhibition, % at 21.7 µM | hit rate 0.71% among 220,000;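 active means inhibition above about 70%, limit read from the data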;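 further: 0% = full 14-3-3 plus peptide FRET controls and 100% = background without 14-3-3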
An asterisk follows results filed as active; / = no result shown; [ ] = another dose, or the depositor's remark.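 How the source made its calls, unless noted: active means inhibition above about 30% (limit read from the data); inactive means the rest.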

SMILES	EBV gp42 inh	eIF4E 4G PPI	RBBP9 inhibitor	NCF1 inh	WT yeast gro inh	14-3-3 Bad inh
N#Cc1ccccc1Cn1c(=O)n(Cc2ccc(C(=O)NCc3ccco3)cc2)c(=O)c2ccccc21	-3.7	10.2	-7.2	30.5*	13.9	52.1
ClCC1CN(Cc2ccccc2Cl)CCO1 (stereo not drawn)	-15.5	-1.8	4.0	-1.5	1.2	-4.8
COc1ccc(Cc2nc3ccccc3n2CC(=O)N/N=C/c2ccc(C)cc2O)cc1OC	-105.1	7.1	-9.8	9.2	-8.6	83.1*
O=C1NC2(CCN(Cc3ccccc3)CC2)Oc2ccccc21	-11.4	4.2	-4.5	-0.9	2.0	11.9
Cc1ccc(CNC(=O)c2ccc(N3CCc4ccccc43)c([N+](=O)[O-])c2)cc1	-2.8	54.9*	-3.4	-7.5	30.6	19.1
COC(=O)c1ccccc1Sc1ncnc2onc(C)c12	6.2	10.8	-5.7	1.3	26.6	5.1
CNC(=O)NC(=O)COC(=O)c1ccc(-n2c(C)ccc2C)cc1	-5.5	4.2	-4.7	-11.2	-4.6	-9.9
CN(C)CCCN1c2ccccc2CCc2ccc(Cl)cc21	-4.4	3.4	0.7	-3.8	61.8*	6.4
CCOC(=O)C(=O)NNc1ccc(C)cc1	-11.9	-0.9	1.4	-5.7	61.7*	-3.5
CCc1nnc(NC(=O)C2=CCN(S(=O)(=O)c3ccc(F)cc3)CC2)s1	-14.8	-4.8	6.2	-0.9	/	8.3
O=C(Cc1cccc(C(F)(F)F)c1)NCc1ccc(Cl)cc1Cl	-16.2	2.6	-5.1	0.8	-5.9	1.7
NC(N)=Nc1nc2ccccc2o1	-5.8	3.6	-2.6	-5.9	/	-6.0
CC(=O)Nc1ccc(S(=O)(=O)NCCOc2ccc(Cl)cc2C)cc1	-1.3	3.4	-6.8	1.8	20.7	-4.9
O=C(O)/C=C\C(=O)Nc1cccc(NC(=O)c2ccccc2)c1	-9.3	-2.0	-6.8	3.7	-2.1	-9.4
Cc1ccc(CSc2nc3ccsc3c(=O)n2Cc2ccccn2)cc1	4.8	6.0	-6.1	-4.2	59.4*	-4.1
Nc1ccc2nc(CCc3ccccc3)[nH]c2c1	-3.1	7.8	0.0	-3.0	-8.7	14.2
COc1ccc(C(=O)NC(=S)Nc2nc(C)cc(C)n2)cc1Br	-9.5	-2.7	-2.4	-14.4	/	-3.7
CCOC(=O)C1=C(C)N=C2SC(C(=O)OC)=CC(=O)N2C1c1ccc(OC)cc1 (stereo not drawn)	10.4	1.9	-10.2	4.1	83.8*	5.1
Cc1ccc(CNS(=O)(=O)c2ccc3c(c2)CCN3C(=O)CCCC(=O)O)cc1	-7.8	-3.0	-0.1	0.1	9.4	-2.4
O=C(Nc1ccc(F)cc1F)Nc1ccc(F)cc1F	0.2	1.1	-1.9	-5.1	-3.7	0.0
C=CCNC(=S)N(CC)c1cccc2ccccc12	-4.6	-2.7	-1.5	1.0	61.7*	-12.8
O=C(c1cccn2c(=O)c3ccccc3nc12)N1CCN(Cc2ccc3c(c2)OCO3)CC1	-11.2	/	-5.5	-10.1	-1.5	/
Clc1ccccc1-c1nc2nc3ccccc3nc2n1-c1ccc2c(c1)OCO2	-6.9	3.2	-4.8	174.3*	33.2	-2.5
CC(=O)N1CC=C2C(C#N)=C(N)C(C#N)(C#N)C(C)C2C1 (stereo not drawn)	4.2	5.4	-7.5	-13.2	-6.3	-3.1
O=C(CN1CCC(NC(=O)c2ccc(F)cc2)CC1)NCc1ccccc1F	-17.5	3.6	-5.6	49.8*	-19.6	3.1
SMILES	EBV gp42 inh	eIF4E 4G PPI	RBBP9 inhibitor	NCF1 inh	WT yeast gro inh	14-3-3 Bad inh
CCc1ccc(C(O)(c2ccccc2OC)C(CN2CCOCC2)c2ccccc2)cc1 (stereo not drawn)	-19.1	1.1	-7.2	-10.8	76.9*	-2.8
Cc1nc(-c2cccc(S(=O)(=O)N3CCCC(C)C3)c2)cs1 (stereo not drawn)	-26.5	12.5	4.8	-15.0	19.1	80.4*
CC1(CC(=O)N/N=C/c2ccc(OCc3ccc(Cl)cc3Cl)cc2)OCCCO1	-9.8	3.8	-8.1	-7.8	77.3*	-7.2
S=c1[nH]nc(CSCc2ccccc2Cl)n1C1CCCCC1	-9.2	1.2	-0.5	-6.4	73.6*	-3.1
Cc1cc(NC(=O)c2cc(-c3cccs3)on2)no1	-9.1	3.4	-2.8	-5.2	-5.3	-6.5
COc1cc(-c2nc3ccccn3c2/N=C/c2cccc(OC)c2O)ccc1O	-12.9	-1.1	-6.3	5.5	12.5	-4.7
S=C(NCCCN1CCOCC1)N1CCN(c2nc(-c3ccc(Cl)cc3)cs2)CC1	1.4	-2.5	-5.0	-33.0	88.7*	-17.8
Cc1nn2c(Nc3ccccc3)c3c(nc2c1-c1ccccc1)CCC3	3.6	4.1	-6.8	2.3	14.2	81.5*
c1ccc(-c2noc(CN3CCN(C(c4ccccc4)c4ccccc4)CC3)n2)cc1	-1.0	-1.1	-4.1	-11.0	74.8*	-4.2
COc1ccc2ccc3c(c2c1)N=CC1(O3)N(C)c2ccccc2C1(C)C (stereo not drawn)	-9.2	-0.8	5.9	-8.2	78.2*	-3.4
O=C(COC(=O)CCSc1ccccc1Cl)NCc1ccco1	17.1	-1.0	3.9	-6.4	3.6	-4.8
CCOC(=O)c1c(CSC(=N)N)n(-c2ccc(Br)cc2)c2cc(Br)c(OC(C)=O)cc12	16.4	37.1*[fluorescence artefact?]	-11.3	92.7*	45.8	95.7*[fluorescence artefact?]
O=C(Nc1cccnc1)c1ccccc1F	-29.1	-3.3	-5.2	-2.6	12.5	4.4
CSCc1nnc(NC(=O)c2ccc(S(=O)(=O)N(CC(C)C)CC(C)C)cc2)o1	-14.5	-3.4	0.2	-3.8	71.8*	-7.0
CCOC(=O)/C(=C/c1ccc(N2CCC(c3ccccc3)=N2)cc1)C(C)=O	156.1*	4.8	-0.1	-96.8	78.2*	-11.4
C/C(=N\NC(N)=S)C1C2C3CC4C5CC(C42)C1C53 (stereo not drawn)	-18.9	4.1	2.5	-96.8	66.2*	-5.7
O=C(c1cc(C(=O)N2CCOCC2)c2nc3ccccc3n2c1)c1cc(Cl)cc(Cl)c1O	-10.9	-10.4	-4.0	4.7	/	-0.5

Assay outcomes deposited in PubChem BioAssay by several laboratories.
